Source: ChEMBL document CHEMBL1141286, “Benzochromenones from the marine crinoid Comantheria rotula inhibit hypoxia-inducible factor-1 (HIF-1) in cell-based reporter assays and differentially suppress the growth of certain tumor cell lines” (J Nat Prod, 2007)

Experiments:
SNB-75 = test: Growth inhibition of human SNB75 cells; type: functional; details: for TGI: read-out: Log TGI (converted)
OVCAR-4 = test: Growth inhibition of human OVACAR4 cells; type: functional; details: for TGI: read-out: Log TGI (converted)
SN12C = test: Growth inhibition of human SN12C cells; type: functional; details: for TGI: read-out: Log TGI (converted)
[1] = Inhibition of HIF1 activation in PC3 cells by TK-luciferase assay; type: cell-based; details: Homo sapiens, PC-3
Method in brief: (§1)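 HIF-1 reporter (pHRE-TK-Luc) assays in transfected PC-3 or T47D cells; HIF-1 induced by hypoxia or by the hypoxia mimetic 1,10-phenanthroline (10 μM); compounds at half-log concentrations; luciferase activity measured; IC50 from experiments in triplicate.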

HL-60 = test: Growth inhibition of human HL60 cells; type: functional; details: for TGI: read-out: Log TGI (converted)
HT-29 = test: Growth inhibition of human HT29 cells; type: functional; details: for CC50: read-out: Log LC50 (the source's name) (converted); for TGI: read-out: Log TGI (converted)
HCT-15 = test: Growth inhibition of human HCT15 cells; type: functional; details: for CC50: read-out: Log LC50 (the source's name) (converted); for TGI: read-out: Log TGI (converted)
[2] = Growth inhibition of human OVACAR3 cells; type: functional; details: for CC50: read-out: Log LC50 (the source's name) (converted); for TGI: read-out: Log TGI (converted)
SK-MEL-5 = test: Growth inhibition of human SK-MEL5 cells; type: functional; details: for TGI: read-out: Log TGI (converted)
786-0 = test: Growth inhibition of human 786-0 cells; type: functional; details: for TGI: read-out: Log TGI (converted)
UACC-257 = test: Growth inhibition of human UACC257 cells; type: functional; details: for TGI: read-out: Log TGI (converted)
TK-10 = test: Growth inhibition of human TK10 cells; type: functional; details: for TGI: read-out: Log TGI (converted)
COLO 205 = test: Growth inhibition of human COLO205 cells; type: functional; details: for CC50: read-out: Log LC50 (the source's name) (converted); for TGI: read-out: Log TGI (converted)
SK-MEL-2 = test: Growth inhibition of human SK-MEL2 cells; type: functional; details: for TGI: read-out: Log TGI (converted)
Hs-578T = test: Growth inhibition of human HS578T cells; type: functional; details: for TGI: read-out: Log TGI (converted)
[3] = Inhibition of luciferase at 30 uM
Method in brief: (§2)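 Purified recombinant firefly luciferase (QuantiLum, 46.8 μg mL−1) mixed with compound in passive lysis buffer containing BSA (1 mg mL−1); equal volume of luciferase substrate added, light output read; percentage inhibition relative to DMSO control; concentration-response curves up to 30 μM.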

SK-MEL-28 = test: Growth inhibition of human SK-MEL28 cells; type: functional; details: for CC50: read-out: Log LC50 (the source's name) (converted); for TGI: read-out: Log TGI (converted)
MOLT-4 = test: Growth inhibition of human MOLT4 cells; type: functional; details: for CC50: read-out: Log LC50 (the source's name) (converted)
[4] = Inhibition of 1,10-phenanthroline-induced HIF1 activation in PC3 cells by TK-luciferase assay; type: cell-based; details: Homo sapiens, PC-3; method in brief: as §1
NCI-H522 = test: Growth inhibition of human NCI-H522 cells; type: functional; details: for CC50: read-out: Log LC50 (the source's name) (converted); for TGI: read-out: Log TGI (converted)
SW-620 = test: Growth inhibition of human SW620 cells; type: functional; details: for CC50: read-out: Log LC50 (the source's name) (converted); for TGI: read-out: Log TGI (converted)
RPMI-8226 = test: Growth inhibition of human RPMI8226 cells; type: functional; details: for CC50: read-out: Log LC50 (the source's name) (converted); for TGI: read-out: Log TGI (converted)
[5] = target: Hypoxia inducible factors; HIF-1-alpha, HIF-2-alpha (Homo sapiens, UniProt Q16665+Q99814); test: Inhibition of HIF1 activation in human T47D cells by TK-luciferase assay; type: cell-based; method in brief: as §1
IGROV-1 = test: Growth inhibition of human IGROV1 cells; type: functional; details: for CC50: read-out: Log LC50 (the source's name) (converted); for TGI: read-out: Log TGI (converted)
A498 = test: Growth inhibition of human A498 cells; type: functional
CCRF-CEM = test: Growth inhibition of human CCRF-CEM cells; type: functional
[6] = Inhibition of luciferase; method in brief: as §2

SMILES: CCCc1cc(=O)c2c(O)c3c(OC)cc(O)cc3cc2o1
- GI50 (SNB-75): 30.9 µM
- LC50 (SNB-75): > 100 µM
- TGI (SNB-75): 74.1 µM
- GI50 (OVCAR-4): 26.3 µM
- LC50 (OVCAR-4): > 100 µM
- TGI (OVCAR-4): > 100 µM
- GI50 (SN12C): 19.1 µM
- LC50 (SN12C): > 100 µM
- TGI (SN12C): 50.1 µM
- IC50 [1]: 1 µM
- GI50 (HL-60): 30.9 µM
- LC50 (HL-60): > 100 µM
- TGI (HL-60): 61.7 µM
- GI50 (HT-29): 18.6 µM
- CC50 (HT-29): 72.4 µM
- TGI (HT-29): 37.2 µM
- GI50 (HCT-15): 15.1 µM
- CC50 (HCT-15): > 100 µM
- TGI (HCT-15): 40.7 µM
- GI50 [2]: 27.5 µM
- CC50 [2]: > 100 µM
- TGI [2]: > 100 µM
- GI50 (SK-MEL-5): 14.8 µM
- LC50 (SK-MEL-5): 52.5 µM
- TGI (SK-MEL-5): 27.5 µM
- GI50 (786-0): 25.1 µM
- LC50 (786-0): > 100 µM
- TGI (786-0): > 100 µM
- GI50 (UACC-257): 27.5 µM
- LC50 (UACC-257): > 100 µM
- TGI (UACC-257): 56.2 µM
- GI50 (TK-10): 30.2 µM
- LC50 (TK-10): > 100 µM
- TGI (TK-10): > 100 µM
- GI50 (COLO 205): 25.1 µM
- CC50 (COLO 205): > 100 µM
- TGI (COLO 205): 50.1 µM
- GI50 (SK-MEL-2): 18.6 µM
- LC50 (SK-MEL-2): 91.2 µM
- TGI (SK-MEL-2): 40.7 µM
- GI50 (Hs-578T): 25.1 µM
- LC50 (Hs-578T): > 100 µM
- TGI (Hs-578T): 67.6 µM
- inhibition [3]: 48%
- GI50 (SK-MEL-28): 20 µM
- CC50 (SK-MEL-28): 87.1 µM
- TGI (SK-MEL-28): 41.7 µM
- CC50 (MOLT-4): > 100 µM
- IC50 [4]: 0.8 µM
- GI50 (NCI-H522): > 100 µM
- CC50 (NCI-H522): 41.7 µM
- TGI (NCI-H522): 15.1 µM
- GI50 (SW-620): 21.4 µM
- CC50 (SW-620): 77.6 µM
- TGI (SW-620): 40.7 µM
- GI50 (RPMI-8226): 14.5 µM
- CC50 (RPMI-8226): > 100 µM
- TGI (RPMI-8226): 43.7 µM
- IC50 [5]: 1.7 µM
- GI50 (IGROV-1): 19.1 µM
- CC50 (IGROV-1): > 100 µM
- TGI (IGROV-1): 44.7 µM

SMILES: CCCc1cc(=O)c2c(OC)c3c(OC)cc(O)c(Oc4c(O)cc(OC)c5c(OC)c6c(=O)cc(CCC)oc6cc45)c3cc2o1
- GI50 (SNB-75): 2.95 µM
- LC50 (SNB-75): 30.2 µM
- TGI (SNB-75): 8.71 µM
- GI50 (OVCAR-4): 2.57 µM
- LC50 (OVCAR-4): 37.2 µM
- TGI (OVCAR-4): 8.51 µM
- GI50 (SN12C): 2.09 µM
- LC50 (SN12C): 14.1 µM
- TGI (SN12C): 4.79 µM
- IC50 [1]: 10 µM
- GI50 (HL-60): 3.89 µM
- LC50 (HL-60): 79.4 µM
- TGI (HL-60): 11.2 µM
- GI50 (HT-29): 13.2 µM
- CC50 (HT-29): 79.4 µM
- TGI (HT-29): 32.4 µM
- GI50 (A498): 18.2 µM
- LC50 (A498): 60.3 µM
- TGI (A498; read-out: Log TGI (converted)): 33.1 µM
- GI50 (HCT-15): 7.41 µM
- CC50 (HCT-15): 47.9 µM
- TGI (HCT-15): 20.4 µM
- GI50 [2]: 2.19 µM
- CC50 [2]: 57.5 µM
- TGI [2]: 8.71 µM
- GI50 (SK-MEL-5): 2.09 µM
- LC50 (SK-MEL-5): 7.08 µM
- TGI (SK-MEL-5): 3.8 µM
- GI50 (786-0): 9.33 µM
- LC50 (786-0): 49 µM
- TGI (786-0): 21.9 µM
- GI50 (UACC-257): 3.8 µM
- LC50 (UACC-257): 40.7 µM
- TGI (UACC-257): 13.8 µM
- GI50 (TK-10): 17 µM
- LC50 (TK-10): 57.5 µM
- TGI (TK-10): 31.6 µM
- GI50 (COLO 205): 10 µM
- CC50 (COLO 205): 57.5 µM
- TGI (COLO 205): 24 µM
- GI50 (SK-MEL-2): 10.7 µM
- LC50 (SK-MEL-2): 61.7 µM
- TGI (SK-MEL-2): 25.7 µM
- GI50 (Hs-578T): 5.89 µM
- LC50 (Hs-578T): 100 µM
- TGI (Hs-578T): 69.2 µM
- GI50 (CCRF-CEM): 2.34 µM
- LC50 (CCRF-CEM): > 100 µM
- TGI (CCRF-CEM; read-out: Log TGI (converted)): 14.1 µM
- GI50 (SK-MEL-28): 11.5 µM
- CC50 (SK-MEL-28): 53.7 µM
- TGI (SK-MEL-28): 24.5 µM
- GI50 (MOLT-4): 3.24 µM
- CC50 (MOLT-4): 97.7 µM
- TGI (MOLT-4; read-out: Log TGI (converted)): 11.5 µM
- IC50 [4]: 3.9 µM
- GI50 (NCI-H522): 6.61 µM
- CC50 (NCI-H522): 60.3 µM
- TGI (NCI-H522): 21.9 µM
- GI50 (SW-620): 11.5 µM
- CC50 (SW-620): 61.7 µM
- TGI (SW-620): 26.3 µM
- GI50 (RPMI-8226): 4.9 µM
- CC50 (RPMI-8226): 70.8 µM
- TGI (RPMI-8226): 21.4 µM
- IC50 [6]: 2.4 µM
- IC50 [5]: 7.3 µM
- GI50 (IGROV-1): 10.2 µM
- CC50 (IGROV-1): 57.5 µM
- TGI (IGROV-1): 24 µM
